Results on 13 compounds are retold here after ChEMBL document CHEMBL3992496, “Oligonucleotide transition state analogues of saporin L3” (Eur J Med Chem, 2017).

A short description of assay [1]: Competitive inhibition of Saponaria officinalis saporin L3 expressed in yeast using RNA A10 as substrate preincubated for 10 mins followed substrate addition by luciferase assay.
Assay [2] is described as follows: Competitive inhibition of Saponaria officinalis saporin L1 using RNA A10 as substrate preincubated for 10 mins followed substrate addition by continuous luciferase assay.
Assay [3] is described as follows: Competitive inhibition of Saponaria officinalis saporin L3 A14C mutant expressed in yeast using rabbit rRNA as substrate. An outline of the steps:
(§1)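 Saporin L3 A14C, secreted from yeast and purified. Substrate held fixed: isolated rabbit 80S ribosomes (100 nM) or yeast tRNA (1.0 mg/mL). Inhibitor preincubated with enzyme 10 min for slow-onset binding before substrate, then adenine release read by coupled luciferase method. Ki* taken from competitive inhibition fit.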

A short description of assay [4]: Competitive inhibition of Saponaria officinalis saporin L3 A14C mutant expressed in yeast using yeast tRNA as substrate. In outline: as §1
The nature of assay [5]: Competitive inhibition of Saponaria officinalis saporin L3 expressed in yeast using rabbit rRNA as substrate. In outline: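 Saporin L3 secreted from yeast cultures and purified to near-homogeneity. Substrate was isolated rabbit 80S ribosomes purified in-house, fixed at 100 nM, with concentration from A260. Inhibitor at varying concentrations was preincubated with enzyme for 10 min. K_i* was taken as slow-onset competitive inhibition.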

Assay [6] in a line: Inhibition of yeast expressing Saponaria officinalis saporin L3 A14C mutant-mediated suppression of luciferase mRNA translation in rabbit reticulocyte extract preincubated with protein for 10 mins followed by addition of rabbit reticulocyte translation system for 90 mins by luciferase assay. An outline of the steps: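 Rabbit reticulocyte lysate translation of luciferase-encoding mRNA. 10 nM SAP A14C preincubated 10 min with increasing inhibitor in pH 7.4 buffer, then added to translation mix, 30 °C, 90 min. Luciferase luminescence read. Control contained top inhibitor concentration without enzyme. Percent translation vs log inhibitor fit to dose-response curve for EC50.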

Assay [7] can be described thus: Competitive inhibition of Saponaria officinalis saporin L3 expressed in yeast using yeast tRNA as substrate.

By Ki is commonly meant the dissociation constant of the complex between target and ligand, obtained from inhibition or displacement. The low end stands for higher affinity, the high end for lower affinity. One may read the IC50 as the midpoint of a concentration-inhibition curve. High values mean a need for much substance, low ones inhibition by little substance.

On to `CO[C@@H]1[C@H](OP(=O)(O)OC[C@H]2CN(Cc3c[nH]c4c(N)ncnc34)C[C@@H]2OP(=O)(O)OC[C@H]2O[C@@H](n3cnc4c(=O)[nH]c(N)nc43)[C@H](OC)[C@@H]2OP(=O)(O)OCCCO)[C@@H](CO)O[C@H]1n1cnc2c(=O)[nH]c(N)nc21`, for which, in assay [1], the Ki worked out at 10.5 nM.
Same read-out and setting: the value for `CO[C@@H]1[C@H](O)[C@@H](COP(=O)(O)O[C@H]2[C@@H](OC)[C@H](n3cnc4c(=O)[nH]c(N)nc43)O[C@@H]2COP(=O)(O)O[C@H]2CN(Cc3c[nH]c4c(N)ncnc34)C[C@@H]2COP(=O)(O)OC2[C@@H](OC)[C@H](n3cnc4c(=O)[nH]c(N)nc43)O[C@@H]2CO)O[C@H]1n1cnc2c(N)ncnc21` (stereo partly drawn) was 6.1 nM; that for `CO[C@@H]1[C@H](OP(=O)(O)OC[C@H]2CN(Cc3c[nH]c4c(N)ncnc34)C[C@@H]2OP(=O)(O)OCCCO)[C@@H](COP(=O)(O)OCCCO)O[C@H]1n1cnc2c(=O)[nH]c(N)nc21` was 188 nM.
Still for that read-out and setting: the value for `CO[C@@H]1[C@H](OP(=O)(O)OCCCO)[C@@H](COP(=O)(O)O[C@H]2CN(CCc3c[nH]c4c(N)ncnc34)C[C@@H]2COP(=O)(O)OCCCO)O[C@H]1n1cnc2c(=O)[nH]c(N)nc21` was 12.4 nM; that for `CO[C@@H]1[C@H](O)[C@@H](COP(=O)(O)O[C@H]2CN(Cc3c[nH]c4c(N)ncnc34)C[C@@H]2CO)O[C@H]1n1cnc2c(=O)[nH]c(N)nc21` was 21300 nM.
Take `CO[C@@H]1[C@H](OP(=O)(O)OCCCO)[C@@H](COP(=O)(O)OCC(COP(=O)(O)OCCCO)NCc2c[nH]c3c(N)ncnc23)O[C@H]1n1cnc2c(=O)[nH]c(N)nc21` (stereo partly drawn): affinity in assay [2] was put at a Ki of 43.2 nM.
Take `CO[C@@H]1[C@H](O)[C@@H](COP(=O)(O)O[C@H]2CN(Cc3c[nH]c4c(N)ncnc34)C[C@@H]2COP(=O)(O)OCCCO)O[C@H]1n1cnc2c(=O)[nH]c(N)nc21`: the Ki in assay [1] turned out to be 19.3 nM.
Turning to `CO[C@@H]1[C@H](OP(=O)(O)OCCCO)[C@@H](COP(=O)(O)O[C@H]2CN(Cc3c[nH]c4c(N)ncnc34)C[C@@H]2COP(=O)(O)OCCCO)O[C@H]1n1cnc2c(=O)[nH]c(N)nc21`, the Ki in assay [3] is 5.4 nM; in assay [4] it was 8.4 nM; in assay [5] it was 6.7 nM; in assay [1], 3.3 nM; in assay [7] it was 9.9 nM. In assay [6], the IC50 was 13 nM.
The compound `CO[C@@H]1[C@H](OP(=O)(O)OC[C@H]2O[C@@H](n3cnc4c(=O)[nH]c(N)nc43)[C@H](OC)[C@@H]2OP(=O)(O)OC[C@H]2CN(Cc3c[nH]c4c(N)ncnc34)C[C@@H]2OP(=O)(O)OCCCO)[C@@H](CO)O[C@H]1n1cnc2c(=O)[nH]c(N)nc21` showed a Ki in assay [1] of 212 nM.
For `CO[C@@H]1[C@H](OP(=O)(O)OCCCO)[C@@H](COP(=O)(O)O[C@H]2CN(Cc3c[nH]c4c(N)ncnc34)C[C@@H]2CO)O[C@H]1n1cnc2c(=O)[nH]c(N)nc21`, the affinity in assay [1] corresponds to a Ki of 10700 nM.
Same read-out and setting: the value for `CO[C@@H]1[C@H](O)[C@@H](COP(=O)(O)O[C@H]2CN(Cc3c[nH]c4c(N)ncnc34)C[C@@H]2COP(=O)(O)OC2[C@@H](OC)[C@H](n3cnc4c(=O)[nH]c(N)nc43)O[C@@H]2CO)O[C@H]1n1cnc2c(=O)[nH]c(N)nc21` (stereo partly drawn) was 33 nM.
Regarding `CO[C@@H]1[C@H](OP(=O)(O)OC[C@H]2CN(Cc3c[nH]c4c(N)ncnc34)C[C@@H]2OP(=O)(O)OC[C@H]2O[C@@H](n3cnc4c(=O)[nH]c(N)nc43)[C@H](OC)[C@@H]2OP(=O)(O)OCCCO)[C@@H](COP(=O)(O)OCCCO)O[C@H]1n1cnc2c(=O)[nH]c(N)nc21`, affinity in assay [1] was put at a Ki of 7.4 nM.
Same read-out and setting: next, `CO[C@@H]1[C@H](OP(=O)(O)OCCCO)[C@@H](COP(=O)(O)OCC(CNCc2c[nH]c3c(N)ncnc23)COP(=O)(O)OCCCO)O[C@H]1n1cnc2c(=O)[nH]c(N)nc21` (mixture of isomers): 26.8 nM.
